Laboratory results: ChEMBL document CHEMBL1125005, “Synthesis, biological profile, and quantitative structure-activity relationship of a series of novel 3-hydroxy-3-methylglutaryl coenzyme A reductase inhibitors” (J Med Chem, 1990)

Key:
[1] = target: T1, 3-hydroxy-3-methylglutaryl-coenzyme A reductase (Rattus norvegicus) (UniProt P51639); assay: The compound was tested for the relative potency with respect to standard compound BMY-21950
T1 sequence (whole entry): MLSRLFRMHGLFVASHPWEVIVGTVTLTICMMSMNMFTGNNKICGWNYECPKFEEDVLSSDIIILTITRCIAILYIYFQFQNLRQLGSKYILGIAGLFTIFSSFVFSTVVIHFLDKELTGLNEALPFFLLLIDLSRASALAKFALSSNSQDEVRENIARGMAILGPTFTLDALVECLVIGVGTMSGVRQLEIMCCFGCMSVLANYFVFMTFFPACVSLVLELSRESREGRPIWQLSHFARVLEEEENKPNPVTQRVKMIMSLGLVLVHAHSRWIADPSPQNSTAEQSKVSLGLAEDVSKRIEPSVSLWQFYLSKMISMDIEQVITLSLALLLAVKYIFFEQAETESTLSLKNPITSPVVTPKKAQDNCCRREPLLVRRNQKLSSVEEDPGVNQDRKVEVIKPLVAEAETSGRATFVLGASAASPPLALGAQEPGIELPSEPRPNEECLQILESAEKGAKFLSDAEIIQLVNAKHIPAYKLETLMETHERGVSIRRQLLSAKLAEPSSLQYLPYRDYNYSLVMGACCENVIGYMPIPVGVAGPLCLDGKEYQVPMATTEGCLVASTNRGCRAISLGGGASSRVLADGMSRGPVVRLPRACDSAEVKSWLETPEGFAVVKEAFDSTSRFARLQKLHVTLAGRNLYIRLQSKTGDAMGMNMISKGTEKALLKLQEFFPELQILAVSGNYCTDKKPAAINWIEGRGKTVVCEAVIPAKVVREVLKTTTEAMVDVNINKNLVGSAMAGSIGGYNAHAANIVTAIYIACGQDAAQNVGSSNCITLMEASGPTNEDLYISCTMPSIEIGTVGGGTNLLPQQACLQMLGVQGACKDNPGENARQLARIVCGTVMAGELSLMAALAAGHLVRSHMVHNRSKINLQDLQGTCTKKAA

[2] = target: T2, 3-hydroxy-3-methylglutaryl-coenzyme A reductase (Rattus norvegicus, UniProt P51639); assay: In vitro inhibitory activity was measured against rat liver HMG-CoA reductase
T2 sequence (P51639 whole entry): T1 sequence (whole entry)
Procedure, shortened: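 Enzyme: intact, fully activated rat liver microsomal HMG-CoA reductase, 50–100 μg protein in buffer A (50 mM imidazole HCl, 250 mM NaCl, 1 mM EDTA, 1 mM EGTA, 5 mM DTT, pH 7.2). Preincubated with inhibitor for 10 min at 37 °C. d,l-[3-14C]HMG-CoA (0.33 mM) and NADPH (3.0 mM) then added. [14C]mevalonate formation measured. IC50 from linear regression of % inhibition vs log concentration, ≥4 dilutions in duplicate.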

[3] = organism: Rattus norvegicus; assay: In vitro inhibitory potency for cholesterol synthesis was measured in rat ileum; type: functional
[4] = target: T2, 3-hydroxy-3-methylglutaryl-coenzyme A reductase; assay: (§1) In vitro inhibitory activity was measured against rat liver HMG-CoA reductase using [2-14C]-acetate incorporation
Procedure, shortened: (§2)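 Parenchymal hepatocytes from chow-fed male Wistar rats (180–280 g), collagenase-perfused, viability >95%. Cells held at 100 mg wet weight/2.0 mL in MEM with bicarbonate/HEPES, pH 7.4, 2% BSA, under 95% O2/5% CO2. Preincubated with inhibitor for 15 min, with DMSO at 0.5% final for lactones. [2-14C]acetate then added for 60 min at 37 °C. 14C in 3β-hydroxysterols counted. IC50 by regression from ≥4 concentrations; mean of n experiments.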

[5] = organism: Rattus norvegicus; assay: In vitro inhibitory potency for cholesterol synthesis was measured in rat spleen; type: functional
Procedure, shortened: (§3)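 Rat spleen and testes cell dispersions, prepared nonenzymatically. Na-salt inhibitors were preincubated with cells for 15 min under the hepatocyte conditions. [14C]acetate (45–55 μCi per μmol, 5 μCi per mL) was then incorporated for 60 min. Sterol IC50 is reported as a ratio to the IC50 in rat hepatocytes.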

[6] = organism: Rattus norvegicus; assay: In vitro inhibitory potency for cholesterol synthesis was measured in rat testes; type: functional, Testis; procedure, shortened: as §3
[7] = organism: Rattus norvegicus; assay: In vitro inhibitory potency for cholesterol synthesis was measured in rat adrenals; type: functional, Adrenal gland
[8] = organism: Bos taurus; assay: In vitro inhibitory potency for cholesterol synthesis was measured in bovine lens epithelial cell cultures
[9] = target: T2, 3-hydroxy-3-methylglutaryl-coenzyme A reductase; assay: as §1; remark: listed apart in the source
Procedure, shortened: as §2, with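 “counted.” for “counted. IC50 by regression from ≥4 concentrations; mean of n experiments.”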

Row | SMILES | Relative potency [1] | IC50 [2] [nM] | also measured
1 | CC(/C=C/[C@@H](O)C[C@@H](O)CC(=O)O)=C(c1ccc(F)cc1)c1ccc(F)cc1 | 0.0024 | 7900 | –
2 | CC(C)(C)n1nnc(C(/C=C/[C@@H](O)C[C@@H](O)CC(=O)O)=C(c2ccc(F)cc2)c2ccc(F)cc2)n1 (stereo in doubt; 49) [listing 1 of 2 here] | 1 | – | –
3 | CC(C)n1nnnc1C(/C=C/[C@@H](O)C[C@@H](O)CC(=O)O)=C(c1ccc(F)cc1)c1ccc(F)cc1 | 0.0014 | 14000 | –
4 | Cn1nnnc1C(/C=C/[C@@H](O)C[C@@H](O)CC(=O)O)=C(c1ccc(F)cc1)c1ccc(F)cc1 (stereo in doubt; 48) | – | > 300000 | –
5 | CC(C)C(/C=C/[C@@H](O)C[C@@H](O)CC(=O)O)=C(c1ccc(F)cc1)c1ccc(F)cc1 | 0.095 | 230 | –
6 | Cn1nnnc1C(/C=C/[C@@H](O)C[C@@H](O)CC(=O)[O-])=C(c1ccc(F)cc1)c1ccc(F)cc1.[Na+] (stereo in doubt; 3a) | – | 43 | IC50 ratio [3]: 129; IC50 [4]: 21 nM; IC50 ratio [5]: 149; IC50 ratio [6]: 86; IC50 ratio [7]: 76; IC50 ratio [8]: 144
7 | Cc1cc(C(=C(/C=C/[C@@H](O)C[C@@H](O)CC(=O)O)c2nnnn2C)c2ccc(F)c(C)c2)ccc1F | 0.12 | 160 | –
8 | Cc1ccc(C(=C(/C=C/[C@@H](O)C[C@@H](O)CC(=O)O)c2nnnn2C)c2ccc(C)cc2)cc1 | 0.015 | 1300 | –
9 | Cn1nnnc1C(C=C=C[C@@H](O)C[C@@H](O)CC(=O)O)=C(c1ccc(F)cc1)c1ccc(F)cc1 | 0.0033 | 5700 | –
10 | CC(C)n1nnnc1C(C=C=C[C@@H](O)C[C@@H](O)CC(=O)O)=C(c1ccc(F)cc1)c1ccc(F)cc1 | 0.00015 | 130000 | –
11 | N#CC(/C=C/[C@@H](O)C[C@@H](O)CC(=O)O)=C(c1ccc(F)cc1)c1ccc(F)cc1 | 0.0024 | 8000 | –
12 | Cc1ccc(C(=C(/C=C/[C@@H](O)C[C@@H](O)CC(=O)O)c2nnnn2C)c2ccc(C)cc2F)c(F)c1 | 0.032 | 580 | –
13 | Cn1nnnc1C(/C=C/[C@@H](O)C[C@@H](O)CC(=O)O)=C(c1ccccc1)c1ccccc1 | 0.1 | 190 | –
14 | CC(C)n1nnc(C(/C=C/[C@@H](O)C[C@@H](O)CC(=O)O)=C(c2ccc(F)cc2)c2ccc(F)cc2)n1 | < 6e-05 | > 300000 | –
15 | Cc1cc(F)ccc1C(=C(/C=C/[C@@H](O)C[C@@H](O)CC(=O)O)c1nnnn1C)c1ccc(F)cc1C | 0.67 | 29 | –
16 | Cn1nnnc1C(/C=C/[C@@H]1C[C@@H](O)CC(=O)O1)=C(c1ccc(F)cc1)c1ccc(F)cc1 | – | – | IC50 [9]: 24 nM
17 | CC(C)(C)n1nnc(C(/C=C/[C@@H](O)C[C@@H](O)CC(=O)O)=C(c2ccc(F)cc2)c2ccc(F)cc2)n1 (stereo in doubt; 49) [listing 2 of 2 here] | – | 19 | –
18 | CC(C)(C)n1nnc(C(/C=C/[C@@H](O)C[C@@H](O)CC(=O)O)=C(c2ccc(F)cc2)c2ccc(F)cc2)n1 (stereo in doubt; 47) [listing 1 of 2 here] | 0.005 | – | –
19 | CC(C)(C)n1nnc(C(/C=C/[C@@H](O)C[C@@H](O)CC(=O)O)=C(c2ccc(F)cc2)c2ccc(F)cc2)n1 (stereo in doubt; 47) [listing 2 of 2 here] | – | 3700 | –
20 | CC[C@H](C)C(=O)O[C@H]1C[C@@H](C)C=C2C=C[C@H](C)[C@H](CC[C@@H]3C[C@@H](O)CC(=O)O3)[C@H]21 [LOVASTATIN] | 0.71 | 27 | IC50 [9]: 32 nM; IC50 ratio [3]: 1.2; IC50 ratio [5]: 1.2; IC50 ratio [6]: 1.3; IC50 ratio [7]: 1; IC50 ratio [8]: 1.6
21 | O=C(O)C[C@H](O)C[C@H](O)/C=C/C(=C(c1ccc(F)cc1)c1ccc(F)cc1)C1N=NN=N1 | 0.0058 | 330 | –
22 | Cn1nnnc1C(/C=C/[C@@H](O)C[C@@H](O)CC(=O)O)=C(c1ccc(F)cc1)c1ccc(F)cc1 (stereo in doubt; 3a) | 0.43 | – | –
23 | COc1ccc(C(=C(/C=C/[C@@H](O)C[C@@H](O)CC(=O)O)c2nnnn2C)c2ccc(OC)cc2)cc1 | 0.014 | 1400 | –
24 | Cn1nnc(C(/C=C/[C@@H](O)C[C@@H](O)CC(=O)O)=C(c2ccc(F)cc2)c2ccc(F)cc2)n1 | 0.00063 | 30000 | –
25 | CCn1nnnc1C(/C=C/[C@@H](O)C[C@@H](O)CC(=O)O)=C(c1ccc(F)cc1)c1ccc(F)cc1 | 0.017 | 1100 | –
26 | CCn1nnc(C(/C=C/[C@@H](O)C[C@@H](O)CC(=O)O)=C(c2ccc(F)cc2)c2ccc(F)cc2)n1 | 9.1e-05 | 200000 | –
27 | Cn1nnnc1C(/C=C/[C@@H](O)C[C@@H](O)CC(=O)O)=C(\c1ccccc1)c1ccc(F)cc1 | 0.43 | 44 | –
28 | Cc1ccc(C(=C(/C=C/[C@@H](O)C[C@@H](O)CC(=O)O)c2nnnn2C)c2ccc(C)cc2C)c(C)c1 | 0.012 | 1600 | –
